Results reported in the EternaBench riboswitch data.

Test system: MS2 coat protein
Assay: apparent Kd, MS2 coat protein; higher = weaker binding; RNA-MaP array; FMN 200 µM where present
In short: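 Stalled E. coli RNA polymerase produced the designs on Illumina sequencing-chip clusters. SNAP-549-labelled MS2 coat protein was added from 0.7 or 1.5 nM, doubling to 3 µM, without and then with constant ligand, in 100 mM Tris-HCl pH 7.5, 80 mM KCl, 4 mM MgCl2, BSA, DTT, yeast tRNA and Tween-20. The apparent Kd is the median of filtered per-cluster fits of green signal normalised to red-channel RNA signal and control-cluster median Fmax.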

[1] = designed as: OFF switch for flavin mononucleotide, no ligand
[2] = ligand present: flavin mononucleotide, designed as: OFF switch for flavin mononucleotide
[3] = designed as: ON switch for flavin mononucleotide, no ligand
[4] = ligand present: flavin mononucleotide, designed as: ON switch for flavin mononucleotide

Row | Sequence | apparent Kd [1] | apparent Kd [2] | apparent Kd [3] | apparent Kd [4]
1 | AUUUUGUCAGGAUAUGAGUAGUAGGACGAAAGUGCUACUACUUAGAAGGGACAUGAGGAUCACCCAUGUCUUCC | 13.9 nM | 16.8 nM |  | 
2 | AUUUUUAAGGUAGGAUAUAGUAUAAUGAUUUAAUUAGAAGGAUCUCACAUGAGGAUCACCCAUGUAAUAGGAUUACCCAUGUAU | 27.8 nM | 22.7 nM |  | 
3 | CAAAAGUAUAACAAUUUCGAGGCACAGGAUAUGAGUGUGCACAUGAGGAUCACCCAUGUUAUAACUUAGAAGGGUGACCAUUGC |  |  | 265 nM | 443 nM
4 | CAAAGUUGGUAAGGAUAUCCCACAUUAUUCUGACCCGUGCAAGCUACAUGAGGAUCACCCAUGUGGGAGAAGGUGCGGUAAAGA | 6.16 nM | 6.11 nM |  | 
5 | CAACUGUGAGGAUAUGGUGAGUAGUGCCUGAGCGCUGCUCACCAGAAGGCACAUGAGGAUCACCCAUGUAUGAC | 46 nM | 164 nM |  | 
6 | CAAGUGCCGGAAGGAUAUCAGCGAUGUCACGCUUGAGAAGGUCUGUGCACAUGAGGAUCACCCAUGUCCGCCAGACUCCUUAAC | 9.98 nM | 8.49 nM |  | 
7 | CAAUAUAACACAGGAUAUGUCUCGUUUACAUGAGGAUCACCCAUGUCCGAAACAGAAGGGUGACCUGAUAUAGGACGUUAGGUG |  |  | 367 nM | 138 nM
8 | CAAUUCUGAGGAUAUCGAUUUUUGUACAUGAGGAUCACCCAUGUCCUUUUUAUUUAAUCCCGAGAAGGCAGUGUAU | 23.3 nM | 26.1 nM |  | 
9 | CAAUUGGCACAGAAGGGUGACAUGAGGAUCACCCAUGUAGCGUGGCAUUCAGGAGGAGCCACGCCACAGGAUAUGUGCCGGCAC |  |  | 138 nM | 116 nM
10 | CAAUUUAUAACAGGAUAUGUAAUUCAAUAGAAAAUAGAAGGGUUUUAUACAUGAGGAUCACCCAUGUCAUGUAUCAUAAUUACC | 143 nM | 122 nM |  | 
11 | CAAUUUAUAUCAGGAUAUACAAUACAAUGAUUAGUAGAAGGGAUUAAUACAUGAGGAUCACCCAUGUCAUGUGUCAUAAUAACC | 24.2 nM | 19.1 nM |  | 
12 | CAAUUUAUGUCAGGAUAUACAAUACAAUGAUUAGUAGAAGGGAUUAAUACAUGAGGAUCACCCAUGUCAUGUGUCAUAAUAACC | 26.1 nM | 20.1 nM |  | 
13 | CACACGAAAGUCGAACGAUGAUCCAGAAGGAGUAUAACAUGACAUGAGGAUCACCCAUGUGCCAACUAGGAUAUGGAUCAUGGG | 86.3 nM | 15.1 nM |  | 
14 | CACAGGGAUUCAGGAUAUAUUAGCCGAGGCCGCGUAGAAGGGAAAUCCUGACAUGAGGAUCACCCAUGUUGACCCGCCUUCCAU |  |  | 52.8 nM | 62.5 nM
15 | CACCGUUACCUAGGAUAUAGUACAUGAGGAUCACCCAUGUAAUAAAUGAGAAUUUCGGAUGUAUGCUAGAAGGAGGAAAUCGGC | 39 nM | 40.2 nM |  | 
16 | CACGGCGCAUGAGGAUAUCAGGGCGACCUUUCGACAUGAGGAUCACCCAUGUAAUCUACUCGGCGUGAGAAGGCAUGACAGCCA |  |  | 286 nM | 136 nM
17 | CACGGGUUAGGAUAUGCAUGGUGAAAAGACGCGAUCCUUAGACAUGAGGAUCACCCAUGUAGAAGGAACGCAAU | 18.6 nM | 15.9 nM |  | 
18 | CACUCGUGUCUAGGAUAUGAGUGACAAGCGCGAGAUUUCCUCGCCGCUAGCUCAGAAGGAGACAUGAGGAUCACCCAUGUAAGG | 90 nM | 24.4 nM |  | 
19 | CACUGUUUAGAGGAUAUUUACGGGUCACACCCAGGAGAAGGCUGUACAUGAGGAUCACCCAUGUGGUGCGCCUG | 32.4 nM | 51.3 nM |  | 
20 | CAGCACAUGAGGAUCACCCAUGUGCAUCCAUCAUGUGCCGUGCAGGAUAUAGACCGCCGUCCAGUCUAGAAGGGCACCGAUGAC | 159 nM | 75.1 nM |  | 
21 | CAGCCCUGAGGAUAUCCACCCUCGUACAUGAGGAUCACCCAUGUUUCCCUCUGGGCUUUCGGAGAAGGCAGGUAUC | 78.6 nM | 77.3 nM |  | 

Row | Sequence | apparent Kd [1] | apparent Kd [2] | apparent Kd [3] | apparent Kd [4]
22 | CAGCGAUAGCUGAACAAUCUAUCUGAGGAUAUUCAUAUAAACAUGAGGAUCACCCAUGUAAAUUGGGAGAAGGCAGAUAGAUUG |  |  | 18 nM | 5.06 nM
23 | CAGCUACCCAGUAUGGGUUUUUGUACAGAAGGCCAGGUACAUGAGGAUCACCCAUGUAAAGAUAUGGAGGAUAUGUUAGUGUAU |  |  | 29.1 nM | 8.08 nM
24 | CAGCUGAAAGUCAGGAUAUCUAGAGCUGCGGCUCUAGAGAAGGGACAUGAGGAUCACCCAUGUGAUCACAGCUG | 1440 nM | 150 nM |  | 
25 | CAGGAAAUAGAGGAUAUAGGAGUCGAUAGACUCCUAGAAGGCUAUACAUGAGGAUCACCCAUGUGUCCUACCUG | 16.7 nM | 43 nM |  | 
26 | CAGGAUAGAGGAUAUACAUAGAUACAGGUUCAUGUAAUCCUACAUGAGGAUCACCCAUGUAGAAGGCUAUCCUG | 15 nM | 43.3 nM |  | 
27 | CAGGCGGAGUCAGGAUAUGCACGGUGGACCCAUAACAUGAGGAUCACCCAUGUUACUACGCCUCAGCAGAAGGGACAACCUCCU |  |  | 28.7 nM | 6.21 nM
28 | CAGGUAUAAGGAUAUACAUAGAUACAGACACAUGUUCAAGUACAUGAGGAUCACCCAUGUAGAAGGUAUAUAUG | 28.8 nM | 25.6 nM |  | 
29 | CAGGUGUUAGGAUAUCGGAGAUUGAGGCAGACGGGAAUAUUCGAGAAGGAACAUGAGGAUCACCCAUGUAGUAG | 24.5 nM | 28.9 nM |  | 
30 | CAGUACAUGUUAGGAUAUGAUUCGGUACAGCGAUCAGAAGGAACAUGAGGAUCACCCAUGUGACCCACGAUUUGCAAACUAAGA | 8.43 nM | 17.8 nM |  | 
31 | CAGUACUGAGGAUAUACAUGAGGAUCACCCAUGUGAACCAGCUAGGAAACUAGCAAAGGUAGAAGGCAGUACUG | 21.3 nM | 259 nM |  | 
32 | CAGUACUGAGGAUAUACAUGAGGAUCACCCAUGUGUUCCAGCUAGGAAACGAGCAAAAGUAGAAGGCAGUACUG | 21.9 nM | 282 nM |  | 
33 | CAGUACUGAGGAUAUACAUGAGGAUCACCCAUGUGUUCCAGCUAGGAAACUAGCAAGAGUAGAAGGCAGUACUG | 23.7 nM | 459 nM |  | 
34 | CAGUACUGAGGAUAUACAUGAGGAUCACCCAUGUGUUCCAGCUAGGAAACUAGCAAUUGUAGAAGGCAGUACUG | 59.2 nM | 428 nM |  | 
35 | CAGUACUGAGGAUAUACAUGAGGAUCACCCAUGUGUUCCAGCUAGGAAACUAGGAAAAGUAGAAGGCAGUACUG | 22.1 nM | 261 nM |  | 
36 | CAGUACUGAGGAUAUACAUGAGGAUCACCCAUGUGUUCCUUGUAGGAUAUGCGCAAAAGUAGAAGGCAGAAGGACAUGUGCCUA | 7.48 nM | 6.45 nM |  | 
37 | CAGUACUGUCGAGAGGAUAUGCGGUGAUGGACAUGAGGAUCACCCAUGUUAGCGACAGCAUCACGGCAGAAGGCUCUACUGCUGC |  |  | 47.9 nM | 17.2 nM
38 | CAGUAGAUCCGAGGAUAUACAAUCCGGAAACGGUACAUGAGGAUCACCCAUGUAGAAGGCGGAUCUACAGGUACUAAAGUACCC | 5.99 nM | 7.8 nM |  | 
39 | CAGUCUACAGGAUAUACAUGAGGAUCACCCAUGUGUAUCAACCUUCUGUAAUCCACAUGUAGAAGGGUAGACUG | 14.8 nM | 13.5 nM |  | 
40 | CAGUCUACAGGAUAUACAUGAGGAUCACCCAUGUGUAUUCACUUUCAGUAGUCCAUAUGUAGAAGGGUAGACUG | 15.9 nM | 22.5 nM |  | 
41 | CAGUGCAUUGAGAAGGGACACCGGGAUCCCAACUUCUCUCAUAACGGACAUGAGGAUCACCCAUGUCAGGAUAUCAACGUUUAG | 23.1 nM | 16.7 nM |  | 
42 | CAUAACUUUUCUCAUGUAAACAUGAGGAUCACCCAUGUAAUGAGAAGGAGGAGGCAGAGAGAAUCCUAGGAUAUCAGAAUUGUU | 6.77 nM | 6.43 nM |  | 
